Type in all cases: functional, cell-based
The subject of test [1] is HL-60. Nature of the test: Cytochrome c release in HL60 cells by immunoblotting at 1 uM. To be noted: Homo sapiens. In short, it runs like this: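 HL-60 cells treated with 1 or 3 µM compound and harvested at 12 h. Cytosolic lysates were immunoblotted with anti-cytochrome c antibody, looking for the 15 kDa band. β-actin served as loading control.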
On the technique in general: Immunoblotting shows a protein as a band on a membrane.

For test [2], the system named is HL-60. Put plainly: Condensation of chromatin in HL60 cells at 1 uM for 12 hrs. Conditions: Homo sapiens. In short, it runs like this: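 HL-60 cells exposed to 1 µM compound for 12 h, then DNA stained with Hoechst 33258. Chromatin condensation and apoptotic bodies were examined by fluorescence microscopy. Apoptotic nuclei were counted quantitatively in triplicate, and the experiment was repeated once.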

Test [3] relates to HL-60. Nature of the test: In vitro antiproliferative activity against human HL60 myeloid leukemia cell line by MTT assay. A general note: Formazan colour is commonly taken as a measure of viable cells.
The test system of test [4] is HL-60. Put plainly: PARP hydrolysis in HL60 cells by an immunoblot assay. Conditions: Homo sapiens. In short, it runs like this:
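HL-60 cell lysates, equal protein per lane, were run on SDS-PAGE and blotted with an anti-PARP monoclonal antibody to detect PARP cleavage. Etoposide was the positive control.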

A further test deals with PBMC. Nature of the test: In vitro antiproliferative activity against human PBM cell line by MTT assay. In short, it runs like this:
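PBMCs isolated from anticoagulant-treated blood of healthy human donors. Cells were cultured with or without compound for 24 h, and growth was read by MTT dye-reduction assay. IC50 taken from dose-response curves of at least two independent experiments, each in triplicate determinations, as mean ± SE.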

A further test has as its system K562. Nature of the test: In vitro antiproliferative against human chronic myelogenous K562 cell line. In short, it runs like this: (§1)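 Exponentially growing cells in RPMI 1640 with 10% FCS, 2 mM L-glutamine, […] and penicillin/streptomycin. Exposed to increasing drug concentrations, diluted from a 1 mg/mL DMSO stock. Cell number per mL was counted by Coulter counter after 48 h, using duplicate cultures per concentration and at least three repeats. IC50 = 50% growth inhibition versus untreated controls, reported as mean ± SE.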

For test [5], the system named is HL-60. Put plainly: DNA fragmentation in HL60 cells by ethidium bromide staining at 1 uM for 12 hrs. Conditions: Homo sapiens.
Another test deals with L1210. Put plainly: In vitro antiproliferative activity against murine lymphocytic L1210 leukemia cell line. To be noted: Mus musculus. In short, it runs like this: as §1

Activity calls are given as the source filed them. No cut-off for these calls is given here.

Take `C=C(Br)C(=O)Nc1ccc2sc(C(=O)NCCNC(=O)c3cc(OCC4(c5ccc(Cl)cc5)CC(=C)C(=O)O4)nn3C)cc2c1` (configuration not stated): the outcome with HL-60 [1], in the test with HL-60 [2], with HL-60 [4] and in the test with HL-60 [5] was Active. The IC50 in the test on HL-60 [3] was determined as 290 nM; in the test with PBMC, 6820 nM; in the test on K562, 410 nM; with L1210, 260 nM.
As for `C=C(Br)C(=O)Nc1ccc2c(c1)cc(C(=O)O)n2C`, the IC50 in the test with K562 amounted to 3370 nM; in the test with L1210, 2070 nM.
Regarding `C=C(Br)C(=O)Nc1ccc2sc(C(=O)O)cc2c1`, the half-maximal inhibitory concentration (IC50) in the test with K562 stood at 5000 nM; with L1210, 4500 nM.
As to `C=C(Br)C(=O)Nc1ccc2oc(C(=O)NCCNC(=O)c3cc(OCC4(c5ccccc5)CC(=C)C(=O)O4)nn3C)cc2c1` (configuration not stated), the result in the test with HL-60 [1], in the test on HL-60 [2], in the test on HL-60 [4] and in the test on HL-60 [5] was Active. In addition, the IC50 in the test with HL-60 [3] is 270 nM; in the test on PBMC, 5440 nM; in the test with K562, 420 nM; in the test with L1210, 310 nM.
With `C=C(Br)C(=O)Nc1ccc2[nH]c(C(=O)NCCNC(=O)c3cc(OCC4(c5ccccc5)CC(=C)C(=O)O4)nn3C)cc2c1` (configuration not stated), the half-inhibitory concentration (IC50) with K562 was determined as 630 nM; in the test with L1210 it was 850 nM.
The matching figures for `C=C1CC(COc2cc(C(=O)O)n(C)n2)(c2ccc(Cl)cc2)OC1=O` (configuration not stated): over 10000 nM and over 10000 nM.
As to `C=C(Br)C(=O)Nc1ccc2c(c1)cc(C(=O)NCCNC(=O)c1cc(OCC3(c4ccc(-c5ccccc5)cc4)CC(=C)C(=O)O3)nn1C)n2C` (configuration not stated), the results for the IC50 in the test with K562 and in the test on L1210 were 360 nM and 280 nM, respectively.
On to `C=C1CC(COc2cc(C(=O)O)n(C)n2)(c2ccccc2)OC1=O` (configuration not stated), for which the half-maximal inhibitory concentration (IC50) in the test on K562 and in the test with L1210 was over 10000 nM in each case.
With `C=C(Br)C(=O)Nc1ccc2[nH]c(C(=O)NCCNC(=O)c3cc(OCC4(c5ccc(-c6ccccc6)cc5)CC(=C)C(=O)O4)nn3C)cc2c1` (configuration not stated), the IC50 with K562 amounted to 480 nM; in the test with L1210 it was 360 nM.
Regarding `C=C1CC(COc2cc(C(=O)O)n(C)n2)(c2ccc(-c3ccccc3)cc2)OC1=O` (configuration not stated), the IC50 in the test on K562 and with L1210 was over 10000 nM each time.
As for `C=C(Br)C(=O)Nc1ccc2sc(C(=O)NCCNC(=O)c3cc(OCC4(C)CC(=C)C(=O)O4)nn3C)cc2c1` (configuration not stated), the half-maximal inhibitory concentration (IC50) in the test with K562 was 1020 nM; in the test with L1210, 840 nM.
Turning to `C=C(Br)C(=O)Nc1ccc2sc(C(=O)NCCNC(=O)c3cc(OCC4(c5ccc(-c6ccccc6)cc5)CC(=C)C(=O)O4)nn3C)cc2c1` (configuration not stated), the outcome with HL-60 [1], in the test on HL-60 [2], in the test with HL-60 [4] and in the test on HL-60 [5] was Active. Further, the half-inhibitory concentration (IC50) in the test with HL-60 [3] worked out at 360 nM; in the test on PBMC, 8610 nM; with K562, 380 nM; with L1210 it was 290 nM.
Regarding `C=C(Br)C(=O)Nc1ccc2[nH]c(C(=O)O)cc2c1`, the concentration for half-maximal inhibition (IC50) in the test on K562 turned out to be 5600 nM; with L1210 it was 4300 nM.
For `C=C(Br)C(=O)Nc1ccc2oc(C(=O)O)cc2c1`, the IC50 amounted to 7250 nM in the test on K562 and 2950 nM with L1210.
For the molecule `C=C1CC(C)(COc2cc(C(=O)O)n(C)n2)OC1=O` (configuration not stated), the IC50 with K562 and with L1210 was over 10000 nM in each case.
With `C=C(Br)C(=O)Nc1ccc2oc(C(=O)NCCNC(=O)c3cc(OCC4(c5ccc(Cl)cc5)CC(=C)C(=O)O4)nn3C)cc2c1` (configuration not stated), the concentration for half-maximal inhibition (IC50) in the test on K562 was 710 nM; with L1210, 550 nM.
The matching figures for `C=C(Br)C(=O)Nc1ccc2oc(C(=O)NCCNC(=O)c3cc(OCC4(c5ccc(-c6ccccc6)cc5)CC(=C)C(=O)O4)nn3C)cc2c1` (configuration not stated): 410 nM and 270 nM.
With `C=C(Br)C(=O)Nc1ccc2c(c1)cc(C(=O)NCCNC(=O)c1cc(OCC3(c4ccccc4)CC(=C)C(=O)O3)nn1C)n2C` (configuration not stated), the outcome in the test with HL-60 [1], with HL-60 [2], in the test on HL-60 [4] and in the test on HL-60 [5] was Active. For the same molecule, the half-inhibitory concentration (IC50) in the test with HL-60 [3] is 110 nM; with PBMC it was 2520 nM; in the test on K562 it was 80 nM; with L1210, 50 nM.
Consider `C=C(Br)C(=O)Nc1ccc2sc(C(=O)NCCNC(=O)c3cc(OCC4(c5ccccc5)CC(=C)C(=O)O4)nn3C)cc2c1` (configuration not stated), for which the IC50 in the test on K562 was found to be 270 nM; in the test with L1210 it was 290 nM.

What is called IC50 is the midpoint of a concentration-inhibition curve. The low end stands for higher potency, the high end for lower potency.
